A selection: hits, their analogues and other compounds. The true share with any hit is near 4.8%.
CSC inhib: cancer stem cell inhibition. inhibition, % at 7.5 µM. AID 2717. cancer stem cell-like cells viability, luminescence. 300,000 tested, 1.1% active; in the data active = inhibition above about 75%; inconclusive = no clear call, values can overlap the other calls; tested in HMLE shEcad cells
Beta apoptosis: blocks beta cell apoptosis; INS-1E cytokine-induced death, ATP luminescence, 48 h; percent of positive-control rescue, neutral wells zero; protection from apoptosis, % (no concentration beside the values); 300,000 tested, 0.8% active;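 active = Every replicate reaches about 75%, or at least half do and their mean reaches it too, limit read from the data; inconclusive = At least half of replicates reach the limit but their mean does not; inactive = Under half of replicates reach the limit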;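 also: 0% = cytokine-treated negative control wells and 100% = positive control rescue; higher means more ATP so stronger rescue from cytokine killing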
UPR XBP1 act: activators of adaptive arm of unfolded protein response (XBP1) | CHO-XBP1 luciferase reporter, IRE1-XBP1 UPR activation, luminescence; percent of tunicamycin response, DMSO as zero | activation, % at 20 µM | 330,000 tested, 0.33% active | AID 463104;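 active = versus positive control, 20 µM dose yields 30% or more activation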;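 also: 100% = tunicamycin at 10 µg/mL and 0% = DMSO only wells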
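Material: CHO-XBP1 cells stably carrying IRE1-XBP1-driven luciferase reporter / Amount: 1000 cells per well / Compound: 20 µM, 1% DMSO / Times: 6 h treatment, 37 °C / Detection: luciferase luminescence / Measure: % activation of reporter signal versus tunicamycin and DMSO controls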
Mdm2 MdmX PPI: disrupts the human Mdm2-MdmX interaction; SaOS-2 split-luciferase Mdm2/MdmX complementation, luminescence; O15151+Q00987; inhibition, % at 8 µM; 330,000 tested, 3% active;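 active = inhibition of at least 50% at 8 µM in the primary screen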
Target sequence (O15151 whole entry, looked up): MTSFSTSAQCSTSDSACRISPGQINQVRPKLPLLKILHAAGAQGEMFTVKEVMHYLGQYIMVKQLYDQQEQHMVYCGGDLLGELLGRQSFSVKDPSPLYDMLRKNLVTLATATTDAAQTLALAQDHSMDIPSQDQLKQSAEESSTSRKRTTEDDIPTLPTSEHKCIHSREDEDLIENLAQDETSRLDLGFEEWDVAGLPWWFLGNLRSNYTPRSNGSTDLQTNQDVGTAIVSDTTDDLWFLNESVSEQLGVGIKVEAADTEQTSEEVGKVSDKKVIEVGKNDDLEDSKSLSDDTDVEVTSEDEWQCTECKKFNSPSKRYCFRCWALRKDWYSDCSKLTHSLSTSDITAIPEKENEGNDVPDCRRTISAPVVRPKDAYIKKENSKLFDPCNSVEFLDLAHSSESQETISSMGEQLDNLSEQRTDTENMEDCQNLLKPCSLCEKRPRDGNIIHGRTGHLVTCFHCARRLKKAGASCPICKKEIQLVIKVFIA
Target sequence (Q00987 whole entry, looked up): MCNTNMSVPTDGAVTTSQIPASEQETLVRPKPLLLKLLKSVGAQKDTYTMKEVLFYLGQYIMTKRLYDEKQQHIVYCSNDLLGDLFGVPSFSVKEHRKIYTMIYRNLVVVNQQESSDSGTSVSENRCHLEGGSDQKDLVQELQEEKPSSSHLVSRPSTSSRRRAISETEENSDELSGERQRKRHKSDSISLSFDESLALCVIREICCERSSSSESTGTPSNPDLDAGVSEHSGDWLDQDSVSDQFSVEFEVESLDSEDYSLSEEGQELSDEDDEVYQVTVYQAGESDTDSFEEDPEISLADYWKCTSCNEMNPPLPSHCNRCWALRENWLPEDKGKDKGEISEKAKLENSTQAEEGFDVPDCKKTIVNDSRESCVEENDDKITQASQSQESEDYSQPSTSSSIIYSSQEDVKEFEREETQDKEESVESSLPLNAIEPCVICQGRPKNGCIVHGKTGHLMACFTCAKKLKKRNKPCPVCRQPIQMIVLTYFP
UPR CHOP act: apoptotic UPR (CHOP) activation; CHO-CHOP luciferase reporter, luminescence; percent of tunicamycin response over DMSO baseline; activation, % at 10 µM; 330,000 tested, 0.34% active;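 active = at 10 µM dose, activation of 40% or more, normalized to positive control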;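 also: 100% = tunicamycin at 10 µg/mL and 0% = DMSO alone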
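Assay system: CHO cells with stable CHOP pathway luciferase reporter; Buffer or medium: F12 plus 10% serum; Times: 16-18 h cell attachment, then 6 h compound exposure, 37 °C; Signal: luciferase luminescence; Read-out basis: percent activation relative to tunicamycin control; Control set: tunicamycin high control, DMSO low control.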
SKKanGAS inh: blocks kanamycin growth of S. pyogenes SKKanGAS strain | BacTiter-Glo, 6 h | inhibition, % at 7.5 µM | 300,000 tested, 1.3% active | AID 1662;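 active = mean replicate score, as percent of positive control median, at least 50; inconclusive = mean below 50 but one replicate at or above 50; inactive = mean and every replicate below 50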;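 also: strain carries kanamycin resistance gene driven by streptokinase promoter and grows in 40 µg/ml kanamycin; loss of luminescence reflects streptokinase promoter inhibition or plain growth inhibition; 0% = median of DMSO wells and 100% = positive control at its reference dose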
Mdm2 MdmX conf: confirmation of human Mdm2/MdmX interaction inhibitors. Mdm2-MdmX binding, luminescent assay. shares compounds with Mdm2 MdmX PPI. 10,000 tested, 55% active. AID 489028. inhibition, % at 8 µM; in the data active = inhibition above about 40%
FLuc counter: full-length luciferase inhibition in Mdm2/MdmX counter-screen | shares compounds with Mdm2 MdmX PPI | SaOS-2 full-length luciferase counterscreen, luminescence | inhibition, % at 8 µM | 6,200 tested, 77% active | AID 504607;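 active = mean inhibition at 8 µM reaching about 37%, which flags the compound as non-specific, limit read from the data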;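 also: p53-null SaOS-2 cells with luciferase driven by a doxycycline-inducible promoter; compound on cells about two nights before reading with doxycycline added after day one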
Starred values were filed as active, the others as inactive; ? = inconclusive; . = not tested or not shown.

SMILES | CSC inhib | Beta apoptosis | UPR XBP1 act | Mdm2 MdmX PPI | UPR CHOP act | SKKanGAS inh | Mdm2 MdmX conf | FLuc counter
O=C(N/N=C/c1c(O)ccc2ccccc12)c1cccc(C(F)(F)F)c1 | . | . | 1.3 | 74.2* | 3.0 | 120.2* | 81.2* | 21.1
COC(=O)c1ccc(C2NCCc3cc(OC)c(OC)cc32)cc1 (stereo not drawn) | -14.2 | -6.4 | -0.2 | 17.4 | -0.8 | -1.4 | . | .
O=C(COc1ccc2c(-c3ccccc3)cc(=O)oc2c1)Nc1cccnc1 | -6.1 | -3.9 | -7.3 | 67.6* | 2.2 | 2.9 | 42.5* | 82.4*
COc1ccc(NC(=S)NC(NC(=O)c2ccccc2Cl)C(Cl)(Cl)Cl)c([N+](=O)[O-])c1 (stereo not drawn) | 28.5 | 9.2 | 2.1 | -30.0 | -0.3 | 22.8 | . | .
COC(=O)c1[nH]c2ccc(F)cc2c1NS(=O)(=O)c1ccc(OC)cc1 | 56.4 | 6.7 | -2.0 | 57.1* | -1.9 | -2.7 | 57.6* | 62.0*
Cc1ccc(-c2ccc(/C=N\NC(=O)c3cc4c(ccc5ccccc54)o3)o2)cc1[N+](=O)[O-] | -3.4 | 23.1 | -1.0 | 94.0* | -0.1 | -2.2 | 33.6 | .
Cc1cc([N+](=O)[O-])ccc1-c1ccc(/C=N/NC(=O)c2ccc(Br)o2)o1 | 88.2* | 65.3 | 14.7 | 95.2* | 1.3 | 2.4 | 16.1 | .
COc1ccc(C2CN=NC23CCc2ccccc2C3=O)cc1 (stereo not drawn) | 60.7 | 13.5 | -1.6 | 65.8* | 1.7 | -3.3 | 52.9* | 88.8*
O=C(Nc1cccc([N+](=O)[O-])c1)Nc1cccs1 | -3.1 | 16.4 | 1.3 | 28.7 | -1.5 | 10.9 | . | .
CCN1C(=O)/C(=C/c2nc3ccccc3c(=O)n2-c2ccccc2)c2ccccc21 | 22.2 | 23.2 | 16.1 | 83.3* | 2.9 | 10.8 | 49.1* | 57.4*
CCCCn1c(N)c(N(CCOC)C(=O)CCCc2nc3ccccc3c(=O)[nH]2)c(=O)[nH]c1=O | 9.4 | -3.9 | -4.4 | 5.1 | -1.1 | 12.8 | . | .
CC(Nc1nc(N2CCCCC2)nc2ccccc12)c1ccccc1 (stereo not drawn) | . | 26.3 | 0.5 | 54.2* | -2.3 | 1.1 | 47.0* | 72.5*
CCN1C(=O)/C(=C\c2ccncc2)SC1=S | 21.7 | -3.6 | -0.5 | 16.2 | -1.0 | -5.2 | . | .
CCOC(=O)C1CCN(c2nc3cc(OC)ccc3cc2C#N)CC1 | 1.4 | -6.5 | -0.4 | 4.5 | -1.9 | -1.1 | . | .
CC(C)(C)OC(=O)CC[C@@H](C(=O)NCCCCCCCCCCC(=O)N1CCN(C(=O)OC(C)(C)C)CC1)n1cc(CCCCCNC(=O)OC(C)(C)C)nn1 | -1.2 | 12.1 | -2.3 | -11.3 | 5.8 | . | . | .
CCOC(=O)C1=C(c2ccccc2)NC(=O)NC1c1ccc(O)c(OCC)c1 (stereo not drawn) | -18.6 | -2.3 | -3.8 | 12.0 | 1.2 | -2.9 | . | .
O=C(c1ccc(Cl)cc1)C(Cn1cncn1)C(Sc1ccccc1)c1ccccc1 (stereo not drawn) | 24.5 | -15.5 | 0.5 | 11.3 | 0.7 | 25.4 | . | .
Cc1ccc(N(C(=O)c2csnn2)C(C(=O)NC2CCCCC2)c2ccco2)cc1 (stereo not drawn) | 0.3 | -1.2 | -4.5 | 17.9 | -0.8 | 0.0 | . | .
Cn1nnnc1Sc1ncnc2scc(-c3ccc(-c4ccccc4)cc3)c12 | . | -4.0 | 0.2 | 100.5* | 4.7 | . | 22.6 | .
C[C@@]12CCC=C[C@H]1[C@H](c1ccc3ccccc3c1/C=C/c1ccccc1)N(Cc1ccccc1)C2=O | 65.5 | 12.8 | 1.2 | 64.7* | 0.4 | 27.7 | 15.3 | .
O=C(Nc1ccc(-c2csc(Nc3cccc(C(F)(F)F)c3)n2)cc1)c1cc([N+](=O)[O-])cc(C(F)(F)F)c1 | 88.1* | 110.6* | 11.5 | 67.9* | 3.5 | 53.4* | 7.0 | .
CCn1c(NC(=O)c2ccccc2)nc2ccccc21 | 7.4 | 6.4 | 5.0 | -7.5 | 5.0 | 22.9 | . | .
Cn1nnnc1Sc1ncnc2scc(-c3cccs3)c12 | 56.6 | -83.7 | -2.3 | 97.5* | 16.1 | . | 89.5* | 55.8*
CCN1CCN(c2ccc(NC(=O)CCc3c(C)nc4c(-c5ccc(F)cc5)c(C)nn4c3C)cc2)CC1 | 81.0* | 11.8 | -1.4 | 55.2* | 2.1 | 10.4 | 36.4 | .
CC(Oc1ccc(Br)cc1)C(=O)Nc1cc(Cl)ccc1N1CCN(C)CC1 (stereo not drawn) | . | -1.5 | 2.4 | 35.9 | 1.4 | -8.9 | . | .
